{"source": "ChEMBL document CHEMBL1152771", "about": "“Identification of Shc Src homology 2 domain-binding peptoid-peptide hybrids” (J Med Chem, 2009)", "key": {"[1]": {"target": "T1, SHC-transforming protein 1 (Homo sapiens) (UniProt P29353)", "T1 sequence (whole entry)": "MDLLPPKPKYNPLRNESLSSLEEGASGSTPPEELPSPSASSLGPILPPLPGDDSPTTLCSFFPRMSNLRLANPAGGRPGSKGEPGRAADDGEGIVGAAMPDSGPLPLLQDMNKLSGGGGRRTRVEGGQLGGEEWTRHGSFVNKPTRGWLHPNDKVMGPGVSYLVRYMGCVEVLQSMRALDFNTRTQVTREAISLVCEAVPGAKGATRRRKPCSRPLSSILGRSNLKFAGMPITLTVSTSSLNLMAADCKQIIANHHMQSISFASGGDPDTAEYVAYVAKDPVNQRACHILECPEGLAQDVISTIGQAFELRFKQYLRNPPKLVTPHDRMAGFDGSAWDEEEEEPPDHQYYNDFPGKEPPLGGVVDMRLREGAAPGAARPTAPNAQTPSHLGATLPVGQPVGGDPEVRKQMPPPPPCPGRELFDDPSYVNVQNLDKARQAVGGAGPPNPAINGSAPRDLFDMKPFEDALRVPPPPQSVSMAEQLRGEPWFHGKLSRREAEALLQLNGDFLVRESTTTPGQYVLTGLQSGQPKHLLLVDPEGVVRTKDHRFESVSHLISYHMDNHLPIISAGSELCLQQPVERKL", "assay": "Inhibition of Shc Src homology 2 domain binding to cMet expressed in human B5/589 cells at 10 uM", "type": "cell-based", "procedure,_shortened": "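B5/589 human mammary epithelial cells serum-starved 48 h, then exposed 1 h to peptide (10 μM) or none. HGF stimulation at 50 ng/mL for 20 min, then lysis in cold detergent buffer (pH 7.4). c-Met captured with biotinylated antibody on streptavidin resin; co-precipitated Shc and recovered c-Met detected by SDS-PAGE and immunoblot with chemiluminescence.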"}, "[2]": {"target": "T1, SHC-transforming protein 1 (Homo sapiens)", "assay": "(§1) Binding affinity to Shc Src homology 2 domain by fluorescence anisotropy", "procedure,_shortened": "(§2)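 Direct binding: 5 nM N-terminal fluorescein-labelled peptide in 10 mM HEPES, 150 mM NaCl pH 7.5 with 10% (v/v) DMSO; Shc SH2 protein serially diluted from 100 μM. Excitation 485 nm, parallel and perpendicular emission at 535 nm. Kd from fitting anisotropy versus protein concentration to a single-site binding model.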"}, "[3]": {"target": "T2, SHC-transforming protein 1 (Homo sapiens, UniProt P29353)", "T2 sequence (P29353 whole entry)": "T1 sequence (whole entry)", "assay": "as §1", "procedure,_shortened": "as §2"}}, "note": "Activity calls are given as the source filed them. The calls are words filed in the database; no cut-off is given here. Where a SMILES comes first, the peptide text is derived from it. [ ]: non-standard residue; d: D form. The star is where a group is joined. X2 = O=C(c1cc(N=C=S)ccc1-c1c2ccc(=O)cc-2oc2cc(O)ccc12)*; pY = N[C@@H](Cc1ccc(OP(=O)(O)O)cc1)C(=O)O; GABA = NCCCC(=O)O", "data": [{"molecule": "CC(=O)N[C@@H](CCCNC(=N)N)C(=O)N[C@@H](CCCNC(=N)N)C(=O)N[C@@H](CCCNC(=N)N)C(=O)N[C@@H](CCCNC(=N)N)C(=O)N[C@@H](CCCNC(=N)N)C(=O)N[C@@H](CCCNC(=N)N)C(=O)N[C@@H](CCCNC(=N)N)C(=O)N[C@@H](CCCNC(=N)N)C(=O)NCCOCCOCCOCCNC(=O)[C@H](CO)NC(=O)[C@H](CC(C)C)NC(=O)CNC(=O)[C@H](CCC(N)=O)NC(=O)[C@H](Cc1ccc(OP(=O)(O)O)cc1)NC(=O)CCCCNC(=O)c1cc(N=C=S)ccc1-c1c2ccc(=O)cc-2oc2cc(O)ccc12", "values": [{"measurement": "Activity", "setting": "[1]", "result": "Active"}]}, {"molecule": "CC[C@H](C)[C@H](NC(=O)[C@H](CCCCN)NC(=O)[C@@H](NC(=O)[C@H](CCC(N)=O)NC(=O)[C@H](CCCNC(=N)N)NC(C)=O)[C@@H](C)CC)C(=O)N[C@@H](Cc1c[nH]c2ccccc12)C(=O)N[C@@H](Cc1ccccc1)C(=O)N[C@@H](CCC(N)=O)C(=O)N[C@@H](CC(N)=O)C(=O)N[C@@H](CCCNC(=N)N)C(=O)N[C@@H](CCCNC(=N)N)C(=O)N[C@@H](CCSC)C(=O)N[C@@H](CCCCN)C(=O)N[C@@H](Cc1c[nH]c2ccccc12)C(=O)N[C@@H](CCCCN)C(=O)N[C@@H](CCCCN)C(=O)NCCOCCOCCOCCNC(=O)[C@H](CO)NC(=O)[C@H](CC(C)C)NC(=O)CNC(=O)[C@H](CCC(N)=O)NC(=O)[C@H](Cc1ccc(OP(=O)(O)O)cc1)NC(=O)CCCCNC(=O)c1cc(N=C=S)ccc1-c1c2ccc(=O)cc-2oc2cc(O)ccc12", "values": [{"measurement": "Activity", "setting": "[1]", "result": "Active"}]}, {"molecule": "CC(C)C[C@H](NC(=O)CNC(=O)[C@H](CCC(N)=O)NC(=O)[C@H](Cc1ccc(OP(=O)(O)O)cc1)NC(=O)[C@H](CC(C)C)NC(=O)CNC(=O)c1cc(N=C=S)ccc1-c1c2ccc(=O)cc-2oc2cc(O)ccc12)C(=O)N[C@@H](CO)C(N)=O", "note": "(HELM PEPTIDE1{[O=C(c1cc(N=C=S)ccc1-c1c2ccc(=O)cc-2oc2cc(O)ccc12)[*:2]].G.L.[O=C([C@H](Cc1ccc(OP(=O)(O)O)cc1)N[*:1])[*:2]].Q.G.L.S.[am]}$$$$V2.0)", "values": [{"measurement": "Activity", "setting": "[2]", "result": "inactive"}]}, {"molecule": "CC(C)C[C@H](NC(=O)CNC(=O)[C@H](CCC(N)=O)NC(=O)[C@H](Cc1ccc(OP(=O)(O)O)cc1)NC(=O)CNC(=O)c1cc(N=C=S)ccc1-c1c2ccc(=O)cc-2oc2cc(O)ccc12)C(=O)N[C@@H](CO)C(N)=O", "note": "(HELM PEPTIDE1{[O=C(c1cc(N=C=S)ccc1-c1c2ccc(=O)cc-2oc2cc(O)ccc12)[*:2]].G.[O=C([C@H](Cc1ccc(OP(=O)(O)O)cc1)N[*:1])[*:2]].Q.G.L.S.[am]}$$$$V2.0)", "values": [{"measurement": "Activity", "setting": "[2]", "result": "inactive"}]}, {"molecule": "CC(C)C[C@H](NC(=O)CNC(=O)[C@H](CCC(N)=O)NC(=O)[C@H](Cc1ccc(OP(=O)(O)O)cc1)NC(=O)CCCNC(=O)c1cc(N=C=S)ccc1-c1c2ccc(=O)cc-2oc2cc(O)ccc12)C(=O)N[C@@H](CO)C(N)=O", "note": "({X2-GABA}-[pY]QGLS-NH2)", "values": [{"measurement": "Kd", "setting": "[3]", "result": 7.2, "unit": "µM"}]}]}
